Series [1] in a line: Cytotoxicity against african green monkey Vero 76 cells assessed as cell viability after 3 to 5 days. Type of series: cell-based. Conditions: chlorocebus sabaeus.
Series [2] in a line: Selectivity index, ratio of CC50 for african green monkey Vero cells to EC50 for Pichinde virus An 4763. Type of series: toxicity, cell-based. Conditions: read-out: Ratio CC50/EC50.
Series [3] in a line: Selectivity index, ratio of CC50 for african green monkey Vero 76 cells to EC50 for Sandfly fever Naples virus. Type of series: toxicity, cell-based. The note with it: read-out: Ratio CC50/EC50.
The nature of series [4]: Selectivity index, ratio of CC50 for african green monkey Vero cells to EC50 for Junin virus Candid-1. The note with it: read-out: Ratio CC50/EC50. The series is classed as toxicity, cell-based.
Series [5] in a line: Selectivity index, ratio of CC50 for african green monkey Vero 76 cells to EC50 for Rift Valley fever virus MP-12. The series is classed as toxicity, cell-based. The note with it: read-out: Ratio CC50/EC50.
For series [6], the system named is Mus musculus. The series can be described thus: % Compound cleared in virus-infected po dosed mouse after 6 hrs. The series is classed as ADME, organism-based. The note with it: in vivo.
Series [7] can be described thus: Metabolic stability in po dosed mouse assessed as drug remaining after 6 hrs. Type of series: ADME, organism-based. The note with it: in vivo, read-out: Stability.
The nature of series [8]: Selectivity index, ratio of CC50 for african green monkey Vero cells to EC50 for Tacaribe virus TRVL11573. Type of series: toxicity, cell-based. The note with it: read-out: Ratio CC50/EC50.
Series [9] is filed under the species Mus musculus. The note with it: in vivo, po.
A short description of series [10]: Selectivity index, ratio of CC50 for african green monkey Vero 76 cells to EC50 for La Crosse virus. Type of series: toxicity, cell-based. Conditions: read-out: Ratio CC50/EC50.
A short description of series [11]: Selectivity index, ratio of CC50 for african green monkey Vero 76 cells to EC50 for Punta Toro virus Adames. Type of series: toxicity, cell-based. The note with it: read-out: Ratio CC50/EC50.
Series [12] concerns Syrian golden hamster. Conditions: in vivo, po, 72 h.
A short description of series [13]: Cytotoxicity against african green monkey Vero cells after 7 to 8 days by neutral-red dye uptake assay. The series is classed as cell-based. Conditions: chlorocebus sabaeus. In a few lines:
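Subconfluent (50-70%) Vero cells received half-log drug dilutions without virus and were held at 37°C, 5% CO2 for 7-8 days. Cells were stained with 0.034% neutral red for 2 h, and the dye was extracted 30 min in ethanol with Sorenson's citrate buffer. Absorbance was read at 540 nm as % of untreated controls. CC50 was derived by regression.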

The CC50 is the concentration at which the toxic effect on the cells reaches its halfway point. As a reminder, the LD50 is the dose expected to kill half of the subjects tested. For `NC(=O)c1nc(F)c[nH]c1=O` [FAVIPIRAVIR], the cytotoxic concentration (CC50) was greater than 6260 µM in series [1] and 1110 µM in [13]. In addition, the selectivity ratio in [2] is 186; in [3], greater than 55; in series [4] it was 239; in series [5], greater than 196; in series [8], 227; in series [10], greater than 199. For the same compound, in series [11], the selectivity ratio was greater than 33. Also, the “%Cleared” value in series [6] is recorded as greater than 90%. For the same compound, the remaining at 6 h in series [7] came to 10%. Moreover, the LD50 in series [9] is listed as 707 mg/kg/day; in series [12], 1500 mg/kg/day.

Source of the values: ChEMBL document CHEMBL1154414, “In vitro and in vivo activities of T-705 against arenavirus and bunyavirus infections” (Antimicrob Agents Chemother, 2007).
